Data: ChEMBL document CHEMBL5579848, “Isothiocyanate-Corticosteroid Conjugates against asthma: Unity makes strength” (Eur J Med Chem, 2024)
Values after ≈ are worked out from the molar mass of the structure shown. Active and inactive are the calls of the source. The calls are words filed in the database; no cut-off is given here.

What was measured:
[1] = Half life in simulated gastric fluid at pH 1.2 in absence of pepsin at 100 uM incubated at 37 degreeC up to 24 hrs by UPHLC analysis; type: ADME; settings: simulated gastric fluid without pepsin
Summary of the method: (§1)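 A 10 mM DMSO stock was diluted to 100 μM in PBS (pH 7.4, 50 mM) or pepsin-free SGF (pH 1.2) and held at 37 ± 0.5 °C for 24 h. Timed aliquots were quantified by reverse-phase UHPLC-DAD against calibration curves (1.56–100 ppm), tracking the parent compound plus aminoacetate and corticosteroid metabolites. Pseudo-first-order t1/2 was calculated; n = 3.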

[2] = Half life in PBS at pH 7.4 at 100 uM incubated at 37 degreeC up to 24 hrs by UPHLC analysis; type: ADME; summary of the method: as §1
Albumin = Albumin (Bos taurus, UniProt P02769); test: Half life in 3% bovine serum albumin at 200 uM incubated up to 4 hrs by UHPLC analysis; type: ADME; settings: cattle, 3% bovine serum albumin solution
Chain of Albumin (P02769 whole entry): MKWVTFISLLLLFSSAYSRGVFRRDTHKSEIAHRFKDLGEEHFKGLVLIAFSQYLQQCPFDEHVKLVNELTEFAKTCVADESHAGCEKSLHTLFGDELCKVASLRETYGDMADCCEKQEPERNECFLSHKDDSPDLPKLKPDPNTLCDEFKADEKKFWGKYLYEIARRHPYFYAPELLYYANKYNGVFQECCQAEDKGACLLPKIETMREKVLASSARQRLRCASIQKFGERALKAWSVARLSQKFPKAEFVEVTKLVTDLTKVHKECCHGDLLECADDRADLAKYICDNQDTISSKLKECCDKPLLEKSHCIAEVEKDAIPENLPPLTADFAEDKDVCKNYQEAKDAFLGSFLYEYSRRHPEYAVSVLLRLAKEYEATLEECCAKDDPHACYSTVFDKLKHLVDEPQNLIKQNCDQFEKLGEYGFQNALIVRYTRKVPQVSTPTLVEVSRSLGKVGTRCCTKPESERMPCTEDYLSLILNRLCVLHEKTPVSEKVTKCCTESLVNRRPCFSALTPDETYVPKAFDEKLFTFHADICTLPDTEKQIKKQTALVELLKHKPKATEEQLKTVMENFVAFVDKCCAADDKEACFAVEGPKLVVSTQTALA
Summary of the method: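 A 10 mM DMSO stock was diluted to 200 μM in 3 % BSA in PBS and incubated at 37 ± 0.5 °C for up to 4 h. Timed samples were deproteinized with an equal volume of acetonitrile/0.1 % TFA, centrifuged, filtered and quantified by UHPLC. Results are given as pseudo-first-order t1/2 or % parent remaining at 10 min; n ≥ 3.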

[3] = Solubility of compound in simulated gastric fluid at pH 1.2 in absence of pepsin at 5 mg incubated at 25 degreeC for 6 hrs by UHPLC analysis; type: ADME; settings: simulated gastric fluid without pepsin
Summary of the method: (§2)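 Solid compound (5 mg) was shaken in 1 mL water, PBS (pH 7.4, 50 mM) or pepsin-free SGF (pH 1.2) for 6 h at 25 °C. Suspensions were filtered (0.45 μm) and the filtrate quantified by UHPLC, reported in mg/L; triplicate, mean values.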

[4] = Solubility of compound in PBS at pH 7.4 at 5 mg incubated at 25 degreeC for 6 hrs by UHPLC analysis; type: physicochemical; summary of the method: as §2
[5] = Solubility of compound in water at 5 mg incubated at 25 degreeC for 6 hrs by UHPLC analysis; type: physicochemical; summary of the method: as §2
[6] = Induction of H2S release in PBS at pH 7.4 at 100 uM measured after 30 mins by free radical analyzer; type: physicochemical; settings: buffer, pH 7.4, 0.5 h
Summary of the method: (§3)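 An H2S-selective mini-electrode was equilibrated in PBS pH 7.4, and compound was added to 100 μM final (1 % DMSO). Amperometric current was recorded for 30 min, with or without L-cysteine 4 mM added 10 min before. Current was converted to H2S using NaHS calibration (1–10 µM, pH 4.0); mean ± SEM.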

[7] = Induction of H2S release in PBS at pH 7.4 at 100 uM pretreated with L-Cys for 10 mins followed by compound addition and measured after 30 mins by free radical analyzer; type: physicochemical; settings: buffer, pH 7.4, 0.5 h; summary of the method: as §3
RBL-2H3 [8] = test: Cytotoxicity against rat RBL-2H3 cells assessed as reduction cell viability at 100 uM after 24 hrs by WST assay; type: toxicity, cell-based; settings: rbl-2h3, 24 h
Summary of the method: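 RBL-2H3 cells were grown in MEM with 10 % FBS, 10^4 cells/well, and attached for 24 h. They were then exposed 24 h to 100 μM compound (final) or 0.1 % DMSO. WST-1 (1:10) was added for 60 min at 37 °C and absorbance read at 450 nm. Viability is expressed as % of vehicle; mean ± SEM.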

RBL-2H3 [9] = test: Inhibition of mast cell degranulation in DNP-HSA antigen sensitized rat RBL-2H3 cells assessed as reduction in beta-hexoaminosidase release at 100 uM preincubated for 5 mins followed by DNP addition and measured after 1 hr by multiplate reader; type: functional, cell-based; settings: time 65.0 min
Summary of the method: (§4)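 RBL-2H3 cells (72×10^3/well) were sensitized overnight with anti-DNP IgE 0.50 µg/ml, then moved to phenol-free DMEM with 1 mg/ml BSA. Cells were preincubated 5 min at 37 °C with 0.1 % DMSO, cromolyn 1 mM or compound 100 μM, then challenged with DNP-HSA 10 ng/ml. After 1 h, supernatant was incubated 1 h with 1.4 mM p-nitrophenyl-N-acetyl-β-D-glucosaminide (citrate pH 4.2), stopped with Trizma pH 9.4, and read at 405 nm.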

Mus musculus [10] = test: Anti-asthmatic activity in OVA-induced ip dosed female BALB/c mouse model assessed as inhibition of bronchial hyperreactivity administered 30 min prior to every ovalbumin challenge on day 0 and 7 and measured after 21 days by isometric force transducer analysis; type: functional, organism-based; settings: dose 1-2 mg/kg, time 21.0 day
Summary of the method: (§5)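 Female BALB/c mice (20 g, 8 weeks) sensitized s.c. with 100 μg ovalbumin adsorbed to 13.3 mg aluminum hydroxide gel (0.4 ml) on days 0 and 7; saline controls. Test agent (1–2 mg/kg, or equimolar 3,51 × 10^-6 mol) or vehicle given ip 30 min before each OVA dose. Killed day 21 by enflurane overdose; lungs, bronchi, blood collected.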

Mus musculus [11] = test: Anti-asthmatic activity in OVA-induced female BALB/c mouse model assessed as reduction in alpha-SMA positive muscle layers at 1 to 2 mg/kg, ip for 30 min before every ovalbumin challenge on day 0 and 7 and measured after 21 days by immunohistochemical staining based microscopic analysis; type: functional, organism-based; settings: dose 1-2 mg/kg, time 21.0 day; summary of the method: as §5
Mus musculus [12] = test: Anti-asthmatic activity in OVA-induced female BALB/c mouse model assessed as reduction in cell infiltration at 1 mg/kg, ip for 30 min before every ovalbumin challenge on day 0 and 7 and measured after 21 days by H and E staining based microscopic analysis; type: functional, organism-based; settings: time 21.0 day; summary of the method: as §5
Mus musculus [13] = test: Anti-asthmatic activity in OVA-induced female BALB/c mouse model assessed as reduction in thickening of airway smooth muscle layer at 1 mg/kg, ip for 30 min before every ovalbumin challenge on day 0 and 7 and measured after 21 days by H and E staining based microscopic analysis; type: functional, organism-based; settings: time 21.0 day; summary of the method: as §5
Mus musculus [14] = test: Anti-asthmatic activity in OVA-induced female BALB/c mouse model assessed as reduction in detachment of the lamina propria at 1 mg/kg, ip for 30 min before every ovalbumin challenge on day 0 and 7 and measured after 21 days by H and E staining based microscopic analysis; type: functional, organism-based; settings: time 21.0 day; summary of the method: as §5
Mus musculus [15] = test: Anti-asthmatic activity in OVA-induced female BALB/c mouse model assessed as reduction in cell infiltration at 2 mg/kg, ip for 30 min before every ovalbumin challenge on day 0 and 7 and measured after 21 days by H and E staining based microscopic analysis; type: functional, organism-based; settings: time 21.0 day; summary of the method: as §5
Mus musculus [16] = test: Anti-asthmatic activity in OVA-induced female BALB/c mouse model assessed as reduction in thickening of airway smooth muscle layer at 2 mg/kg, ip for 30 min before every ovalbumin challenge on day 0 and 7 and measured after 21 days by H and E staining based microscopic analysis; type: functional, organism-based; settings: time 21.0 day; summary of the method: as §5
Mus musculus [17] = test: Anti-asthmatic activity in OVA-induced female BALB/c mouse model assessed as reduction in detachment of the lamina propria at 2 mg/kg, ip for 30 min before every ovalbumin challenge on day 0 and 7 and measured after 21 days by H and E staining based microscopic analysis; type: functional, organism-based; settings: time 21.0 day; summary of the method: as §5
Mus musculus [18] = test: Anti-asthmatic activity in OVA-induced female BALB/c mouse model assessed as reduction in IgE level in plasma at 2 mg/kg, ip for 30 min before every ovalbumin challenge on day 0 and 7 and measured after 21 days by ELISA; type: functional, organism-based; settings: time 21.0 day; summary of the method: as §5
Mus musculus [19] = test: Anti-asthmatic activity in OVA-induced ip dosed female BALB/c mouse model assessed as reduction in pulmonary IL-13 level administered for 30 min before every ovalbumin challenge on day 0 and 7 and measured after 21 days by ELISA; type: functional, organism-based; settings: dose 1-2 mg/kg, time 21.0 day; summary of the method: as §5
Mus musculus [20] = test: Anti-asthmatic activity in OVA-induced female BALB/c mouse model assessed as reduction in alpha-SMA positive muscle layers at 3.512 x 10^-6M, ip for 30 min before every ovalbumin challenge on day 0 and 7 and measured after 21 days by immunohistochemical staining based microscopic analysis; type: functional, organism-based; settings: dose 3.512 10^-6M, time 21.0 day; summary of the method: as §5
Mus musculus [21] = test: Anti-asthmatic activity in OVA-induced female BALB/c mouse model assessed as restoration of structure of alveolar septa at 3.512 x 10^-6M, ip for 30 min before every ovalbumin challenge on day 0 and 7 and measured after 21 days by H and E staining based microscopic analysis; type: functional, organism-based; settings: dose 3.512 10^-6M, time 21.0 day; summary of the method: as §5
Mus musculus [22] = test: Anti-asthmatic activity in OVA-induced female BALB/c mouse model assessed as restoration of structure of bronchial epithelium at 3.512 x 10^-6M, ip for 30 min before every ovalbumin challenge on day 0 and 7 and measured after 21 days by H and E staining based microscopic analysis; type: functional, organism-based; settings: dose 3.512 10^-6M, time 21.0 day; summary of the method: as §5
Mus musculus [23] = test: Anti-asthmatic activity in OVA-induced female BALB/c mouse model assessed as restoration of structure of airway smooth muscle at 3.512 x 10^-6M, ip for 30 min before every ovalbumin challenge on day 0 and 7 and measured after 21 days by H and E staining based microscopic analysis; type: functional, organism-based; settings: dose 3.512 10^-6M, time 21.0 day; summary of the method: as §5
Mus musculus [24] = test: Anti-asthmatic activity in OVA-induced female BALB/c mouse model assessed as inhibition of bronchial hyperreactivity at 3.512 x 10^-6M, ip for 30 min before every ovalbumin challenge on day 0 and 7 and measured after 21 days by isometric force transducer analysis; type: functional, organism-based; settings: dose 3.512 10^-6M, time 21.0 day; summary of the method: as §5
Mus musculus [25] = test: Anti-asthmatic activity in OVA-induced female BALB/c mouse model assessed as reduction in lung damage at 3.512 x 10^-6M, ip for 30 min before every ovalbumin challenge on day 0 and 7 and measured after 21 days by H and E staining based microscopic analysis; type: functional, organism-based; settings: dose 3.512 10^-6M, time 21.0 day; summary of the method: as §5
Mus musculus [26] = test: Anti-asthmatic activity in OVA-induced female BALB/c mouse model assessed as reduction in IgE level in plasma at 3.512 x 10^-6M, ip for 30 min before every ovalbumin challenge on day 0 and 7 and measured after 21 days by ELISA; type: functional, organism-based; settings: dose 3.512 10^-6M, time 21.0 day; summary of the method: as §5
Mus musculus [27] = test: Anti-asthmatic activity in OVA-induced female BALB/c mouse model assessed as reduction in pulmonary IL-13 level at 3.512 x 10^-6M, ip for 30 min before every ovalbumin challenge on day 0 and 7 and measured after 21 days by ELISA; type: functional, organism-based; settings: dose 3.512 10^-6M, time 21.0 day; summary of the method: as §5
RBL-2H3 [28] = test: Inhibition of mast cell degranulation in DNP-HSA antigen sensitized rat RBL-2H3 cells assessed as reduction in beta-hexoaminosidase release at 1 mM preincubated for 5 mins followed by DNP addition and measured after 1 hr by multiplate reader relative to control; type: functional; settings: RBL-2H3, 1.083 h, time 65 min; summary of the method: as §4

SMILES: C[C@]12C=CC(=O)C=C1CC[C@@H]1[C@@H]2[C@@H](O)C[C@@]2(C)[C@H]1C[C@H]1O[C@@H](C3CCCCC3)O[C@]12C(=O)COC(=O)CN=C=S
- half-life at 100 µM [1]: > 24 h
- half-life at 100 µM [2]: > 24 h
- half-life at 200 µM (Albumin): 1.4 h
- solubility at 6 h [3]: < 0.1 µg/mL
- solubility at 6 h [4]: 0.25 µg/mL (≈ 0.439 µM)
- solubility at 6 h [5]: 0.55 µg/mL (≈ 0.965 µM)
- Activity [6]: ~ 2 uM
- Activity [7]: ~ 2 uM
- Activity (RBL-2H3 [8]): Non-Toxic
- inhibition (RBL-2H3 [9]): Active
- inhibition (Mus musculus [10]): Dose-Dependent Effect
- Activity (Mus musculus [11]): Active
- Activity (Mus musculus [12]): inactive
- Activity (Mus musculus [13]): inactive
- Activity (Mus musculus [14]): inactive
- Activity (Mus musculus [15]): Active
- Activity (Mus musculus [16]): Active
- Activity (Mus musculus [17]): Active
- Activity (Mus musculus [18]): Active
- Activity (Mus musculus [19]): Dose-Dependent Effect
- Activity (Mus musculus [20]): Active
- Activity (Mus musculus [21]): Active
- Activity (Mus musculus [22]): Active
- Activity (Mus musculus [23]): Active

SMILES: C[C@]12C=CC(=O)C=C1CC[C@@H]1[C@@H]2[C@@H](O)C[C@@]2(C)[C@H]1C[C@H]1O[C@@H](C3CCCCC3)O[C@]12C(=O)COC(=O)CN
- inhibition (RBL-2H3 [9]): Active
- Activity (Mus musculus [24]): inactive
- Activity (Mus musculus [25]): inactive
- Activity (Mus musculus [26]): Active
- Activity (Mus musculus [27]): inactive

SMILES: O=C(O)c1cc(=O)c2c(OCC(O)COc3cccc4oc(C(=O)O)cc(=O)c34)cccc2o1 [CROMOLYN]
- inhibition at 1000 µM (RBL-2H3 [28]): ~25%
